What all share (details): Homo sapiens
Test [1] deals with K562. The test can be described thus: Inhibition of DNA synthesis in K562 cells assessed as [3H]thymidine incorporation after 24 hrs. The test is classed as functional, cell-based. Summed up: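 K562 cells grown at 37 °C, 5% CO2 in RPMI-1640 with 10% heat-inactivated FBS. Cells at 2 × 10^5 per 200 µL exposed to bisphosphonates (diluted in water) for 24 h, pulsed with [3H]thymidine (0.04 µCi/well) for the last 2 h. Incorporation into DNA measured by liquid scintillation counting; IC50 for 24 h exposure.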
Background: Incorporation of labelled thymidine or its analogues reports DNA synthesis.

Test [2] relates to K562. The test is described as follows: Inhibition of GGPTase1 in K562 cells assessed as Rap1a geranylgeranylation after 24 hrs. The test is classed as cell-based. Summed up: (§1)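 K562 cells (5 × 10^6 per 5 mL; RPMI-1640, 10% heat-inactivated FBS, 37 °C, 5% CO2) treated 24 h with bisphosphonates diluted in water. Untreated cells served as negative control and 10 µM lovastatin as positive prenylation control. Western blotting used pan-Ras antibody (farnesylation), Rab6 antibody (GGPTase II), and an antibody recognising only unmodified Rap1a (GGPTase I).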

For test [3], the system named is K562. The test can be described thus: Inhibition of GGPTase2 in K562 cells assessed as Rab6 geranylgeranylation after 24 hrs. The test is classed as cell-based. Put shortly: as §1
In test [4] the test system is K562. The test is described as follows: Inhibition of Ras farnesylation in K562 cells by Western blot analysis after 24 hrs. The format is functional, cell-based. Summed up:
as §1
A general note: In western blotting, separated proteins are transferred to a membrane and probed.

Activity calls are given as the source filed them. No cut-off for these calls is given here. Where only a bound is given, the exact number is not on record here.

As for `C/C(=C\CC(P(=O)(O)O)P(=O)(O)O)CC/C=C(\C)CNc1ccccc1C(=O)O`, the IC50 (in general, the midpoint of a concentration-inhibition curve) in test [1] was > 100 µM. The outcome in test [2], in test [3] and in test [4] was inactive.
Consider `CC(C)=CCC/C(C)=C/CC(C/C=C(\C)CNc1ccccc1C(=O)O)(P(=O)(O)O)P(=O)(O)O`, for which, in test [1], the IC50 was > 100 µM. Further, the outcome in test [2] and in test [3] was Active. The outcome in test [4] was inactive.
On to `CC(C)=CCC/C(C)=C/CC(C/C=C(\C)CC/C=C(\C)CNc1ccccc1C(=O)O)(P(=O)(O)O)P(=O)(O)O`, for which the IC50 in test [1] was > 100 µM. In addition, the result in test [2] and in test [3] was Active. The result in test [4] was inactive.

(Values after ChEMBL document CHEMBL1147025, “Synthesis of fluorescently tagged isoprenoid bisphosphonates that inhibit protein geranylgeranylation” (Bioorg Med Chem, 2007).)
